Test results: ChEMBL document CHEMBL2401714, “New linezolid-like 1,2,4-oxadiazoles active against Gram-positive multiresistant pathogens” (Eur J Med Chem, 2013); call rule not given here
Converted amounts (≈) assume the structure as drawn.

Key:
Staphylococcus aureus [1] = experiment: Antibacterial activity against methicillin-susceptible Staphylococcus aureus M923 assessed as growth inhibition after 18 to 24 hrs by broth microdilution method; type: functional
Summary of the method: (§1)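 CLSI broth microdilution against S. aureus isolates. Two-fold serial dilutions were made in Mueller-Hinton broth, with DMSO as the compound solvent. An equal volume of inoculum (1 × 10⁶ CFU/mL) was added to each well. MIC was taken as the lowest concentration giving no visible turbidity of the medium.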

Staphylococcus aureus [2] = experiment: Antibacterial activity against methicillin-resistant Staphylococcus aureus F511 assessed as growth inhibition after 18 to 24 hrs by broth microdilution method; type: functional
Summary of the method: (§2)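 CLSI broth microdilution: serial 2-fold dilutions of each compound in Mueller-Hinton broth, with DMSO as solvent. An equal volume of inoculum (1 × 10⁶ CFU/mL) is added to each well holding the dilutions. MIC is the lowest concentration causing no visible turbidity. Values are expressed in […]. Clinical MRSA collection isolates 433 and F511, and reference strain Mu50.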

Staphylococcus aureus [3] = experiment: Antibacterial activity against methicillin-resistant Staphylococcus aureus 433 assessed as growth inhibition after 18 to 24 hrs by broth microdilution method; type: functional; summary of the method: as §2
Staphylococcus aureus [4] = experiment: Antibacterial activity against methicillin-resistant Staphylococcus aureus ATCC 700699 assessed as growth inhibition after 18 to 24 hrs by broth microdilution method; type: functional; summary of the method: as §2
Staphylococcus aureus [5] = experiment: Antibacterial activity against methicillin-susceptible Staphylococcus aureus ATCC 29213 assessed as growth inhibition after 18 to 24 hrs by broth microdilution method; type: functional; summary of the method: as §1
HepG2 [6] = experiment: Cytotoxicity against human HepG2 cells assessed as reduction of cell viability at 5 to 400 ug/ml by MTT assay; type: cell-based
Summary of the method: (§3)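 Cells were exposed to increasing compound concentrations, with a DMSO solvent control. HepG2 and HaCaT were grown in DMEM, and PK15 in DMEM/M199 (1:1), all with 10% heat-inactivated fetal serum. MTT (5 mg/mL stock, 1.2 mM final) was added for 1 h 30 min at 37 °C. The reaction was stopped with 90% ethanol, cells were spun at 800 × g for 10 min, and A570 was read. Values are means ± S.E. of 3 experiments run in triplicate.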

HaCaT [7] = experiment: Cytotoxicity against human HaCaT cells assessed as induction of cell death at => 25 ug/ml by MTT assay relative to control; type: cell-based; summary of the method: as §3
HaCaT [8] = experiment: Cytotoxicity against human HaCaT cells assessed as reduction of cell viability at 5 ug/ml by MTT assay; type: cell-based; summary of the method: as §3
[9] = Cytotoxicity against porcine PK-15 cells assessed as reduction of cell viability at 100 ug/ml by MTT assay relative to control; type: cell-based, Sus scrofa; conditions: pig; summary of the method: as §3
[10] = Cytotoxicity against porcine PK-15 cells assessed as reduction of cell viability at 200 to 400 ug/ml by MTT assay relative to control; type: cell-based, Sus scrofa; conditions: pig; summary of the method: as §3
[11] = Cytotoxicity against porcine PK-15 cells assessed as reduction of cell viability by MTT assay; type: cell-based, Sus scrofa; conditions: pig; summary of the method: as §3
[12] = Cytotoxicity against porcine PK-15 cells assessed as reduction of cell viability at 25 to 200 ug/ml by MTT assay; type: cell-based, Sus scrofa; conditions: pig; summary of the method: as §3
HepG2 [13] = experiment: Cytotoxicity against human HepG2 cells assessed as reduction of cell viability at 400 ug/ml by MTT assay relative to control; type: cell-based; summary of the method: as §3
HepG2 [14] = experiment: Cytotoxicity against human HepG2 cells assessed as reduction of cell viability at 50 ug/ml by MTT assay; type: cell-based; summary of the method: as §3
HaCaT [15] = experiment: Cytotoxicity against human HaCaT cells assessed as cell death at 200 to 400 ug/ml by MTT assay relative to control; type: cell-based; summary of the method: as §3
[16] = Cytotoxicity against porcine PK-15 cells assessed as reduction of cell viability at 5 ug/ml by MTT assay relative to control; type: cell-based, Sus scrofa; conditions: pig; summary of the method: as §3
[17] = Cytotoxicity against porcine PK-15 cells assessed as reduction of cell viability at 5 to 400 ug/ml by MTT assay; type: cell-based, Sus scrofa; conditions: pig; summary of the method: as §3

Q: Which MIC (Staphylococcus aureus [1]) does the source give for `Cc1noc(-c2ccc(N3CC(CI)OC3=O)cc2)n1` (racemic) here?
A: > 50 µg/mL

Q: What about the MIC (Staphylococcus aureus [2]) of the same compound?
A: 50 µg/mL (≈ 130 µM)

Q: What about the MIC (Staphylococcus aureus [3]) of the same compound?
A: 25 µg/mL (≈ 64.9 µM)

Q: And the MIC (Staphylococcus aureus [4])?
A: 50 µg/mL (≈ 130 µM)

Q: And the MIC (Staphylococcus aureus [5])?
A: > 50 µg/mL

Q: With `Cc1noc(-c2ccc(N3CC(CI)OC3=O)cc2F)n1` (racemic) as the compound, how does the MIC (Staphylococcus aureus [1]) read?
A: > 50 µg/mL

Q: And the MIC (Staphylococcus aureus [2])?
A: > 50 µg/mL

Q: And the MIC (Staphylococcus aureus [3])?
A: 50 µg/mL (≈ 124 µM)

Q: And the MIC (Staphylococcus aureus [4])?
A: 50 µg/mL (≈ 124 µM)

Q: And the MIC (Staphylococcus aureus [5])?
A: > 50 µg/mL

Q: With `Cc1noc(-c2ccc(N3CC(CN=[N+]=[N-])OC3=O)cc2)n1` (racemic) as the compound, how does the MIC (Staphylococcus aureus [1]) read?
A: > 50 µg/mL

Q: What about the MIC (Staphylococcus aureus [2]) of the same compound?
A: > 50 µg/mL

Q: What about the MIC (Staphylococcus aureus [3]) of the same compound?
A: > 50 µg/mL

Q: What about the MIC (Staphylococcus aureus [4]) of the same compound?
A: > 50 µg/mL

Q: What about the MIC (Staphylococcus aureus [5]) of the same compound?
A: > 50 µg/mL

Q: What does the source list for `Cc1noc(-c2ccc(N3CC(CN=[N+]=[N-])OC3=O)cc2F)n1` (racemic)?
A: MIC (Staphylococcus aureus [1]): > 50 µg/mL; MIC (Staphylococcus aureus [2]): > 50 µg/mL; MIC (Staphylococcus aureus [3]): > 50 µg/mL; MIC (Staphylococcus aureus [4]): > 50 µg/mL; MIC (Staphylococcus aureus [5]): > 50 µg/mL

Q: Which results are given for `CC(=O)NCC1CN(c2ccc(-c3nc(C)no3)cc2)C(=O)O1` (racemic)?
A: MIC (Staphylococcus aureus [1]): 6.25 µg/mL (≈ 19.8 µM); MIC (Staphylococcus aureus [2]): 12.5 µg/mL (≈ 39.5 µM); MIC (Staphylococcus aureus [3]): 1.6 µg/mL (≈ 5.06 µM); MIC (Staphylococcus aureus [4]): 6.25 µg/mL (≈ 19.8 µM); MIC (Staphylococcus aureus [5]): 12.5 µg/mL (≈ 39.5 µM)

Q: What does the source list for `CC(=O)NCC1CN(c2ccc(-c3nc(C)no3)c(F)c2)C(=O)O1` (racemic)?
A: MIC (Staphylococcus aureus [1]): 6.25 µg/mL (≈ 18.7 µM); MIC (Staphylococcus aureus [2]): 12.5 µg/mL (≈ 37.4 µM); MIC (Staphylococcus aureus [3]): 1.6 µg/mL (≈ 4.79 µM); MIC (Staphylococcus aureus [4]): 6.25 µg/mL (≈ 18.7 µM); MIC (Staphylococcus aureus [5]): 12.5 µg/mL (≈ 37.4 µM)

Q: With `CC(=S)NCC1CN(c2ccc(-c3nc(C)no3)cc2)C(=O)O1` (racemic) as the compound, how does the Activity (HepG2 [6]) read?
A: Toxic

Q: And the Activity (HaCaT [7])?
A: > 60%

Q: And the Activity (HaCaT [8])?
A: Toxic

Q: What about the Activity [9] of the same compound?
A: 70%

Q: What about the Activity [10] of the same compound?
A: > 90%

Q: And the Activity [11]?
A: Dose-dependent effect

Q: And the MIC (Staphylococcus aureus [1])?
A: 1.6 µg/mL (≈ 4.81 µM)

Q: And the MIC (Staphylococcus aureus [2])?
A: 1.6 µg/mL (≈ 4.81 µM)

Q: What about the MIC (Staphylococcus aureus [3]) of the same compound?
A: 1.6 µg/mL (≈ 4.81 µM)

Q: And the MIC (Staphylococcus aureus [4])?
A: ≤ 0.4 µg/mL

Q: And the MIC (Staphylococcus aureus [5])?
A: 3.13 µg/mL (≈ 9.42 µM)

Q: With `CC(=S)NCC1CN(c2ccc(-c3nc(C)no3)c(F)c2)C(=O)O1` (racemic) as the compound, how does the Activity [12] read?
A: Toxic

Q: What about the Activity (HepG2 [13]) of the same compound?
A: 40%

Q: What about the Activity (HepG2 [14]) of the same compound?
A: Toxic

Q: And the Activity (HaCaT [15])?
A: > 50%

Q: And the Activity [16]?
A: < 10%

Q: And the MIC (Staphylococcus aureus [1])?
A: 1.6 µg/mL (≈ 4.57 µM)

Q: And the MIC (Staphylococcus aureus [2])?
A: 1.6 µg/mL (≈ 4.57 µM)

Q: And the MIC (Staphylococcus aureus [3])?
A: 0.8 µg/mL (≈ 2.28 µM)

Q: What about the MIC (Staphylococcus aureus [4]) of the same compound?
A: ≤ 0.4 µg/mL

Q: What about the MIC (Staphylococcus aureus [5]) of the same compound?
A: 1.6 µg/mL (≈ 4.57 µM)

Q: With `Cc1noc(-c2ccc(N3CC(Cn4cccn4)OC3=O)cc2)n1` (racemic) as the compound, how does the MIC (Staphylococcus aureus [1]) read?
A: > 50 µg/mL

Q: What about the MIC (Staphylococcus aureus [2]) of the same compound?
A: > 50 µg/mL

Q: What about the MIC (Staphylococcus aureus [3]) of the same compound?
A: > 50 µg/mL

Q: And the MIC (Staphylococcus aureus [4])?
A: > 50 µg/mL

Q: What about the MIC (Staphylococcus aureus [5]) of the same compound?
A: > 50 µg/mL

Q: What does the source list for `Cc1noc(-c2ccc(N3CC(Cn4cccn4)OC3=O)cc2F)n1` (racemic)?
A: MIC (Staphylococcus aureus [1]): > 50 µg/mL; MIC (Staphylococcus aureus [2]): > 50 µg/mL; MIC (Staphylococcus aureus [3]): > 50 µg/mL; MIC (Staphylococcus aureus [4]): > 50 µg/mL; MIC (Staphylococcus aureus [5]): > 50 µg/mL

Q: Which MIC (Staphylococcus aureus [1]) does the source give for `Cc1noc(-c2ccc(N3CC(Cn4ccnc4)OC3=O)cc2)n1` (racemic) here?
A: > 50 µg/mL

Q: And the MIC (Staphylococcus aureus [2])?
A: > 50 µg/mL

Q: What about the MIC (Staphylococcus aureus [3]) of the same compound?
A: > 50 µg/mL

Q: And the MIC (Staphylococcus aureus [4])?
A: > 50 µg/mL

Q: And the MIC (Staphylococcus aureus [5])?
A: > 50 µg/mL

Q: With `Cc1noc(-c2ccc(N3CC(Cn4ccnc4)OC3=O)cc2F)n1` (racemic) as the compound, how does the MIC (Staphylococcus aureus [1]) read?
A: > 50 µg/mL

Q: What about the MIC (Staphylococcus aureus [2]) of the same compound?
A: > 50 µg/mL

Q: And the MIC (Staphylococcus aureus [3])?
A: > 50 µg/mL

Q: And the MIC (Staphylococcus aureus [4])?
A: > 50 µg/mL

Q: And the MIC (Staphylococcus aureus [5])?
A: > 50 µg/mL

Q: For `Cc1noc(-c2ccc(N3CC(Cn4cncn4)OC3=O)cc2)n1` (racemic), which MIC (Staphylococcus aureus [1]) is on record?
A: > 50 µg/mL

Q: And the MIC (Staphylococcus aureus [2])?
A: > 50 µg/mL

Q: What about the MIC (Staphylococcus aureus [3]) of the same compound?
A: > 50 µg/mL

Q: What about the MIC (Staphylococcus aureus [4]) of the same compound?
A: > 50 µg/mL

Q: What about the MIC (Staphylococcus aureus [5]) of the same compound?
A: > 50 µg/mL

Q: Which MIC (Staphylococcus aureus [1]) does the source give for `Cc1noc(-c2ccc(N3CC(Cn4cncn4)OC3=O)cc2F)n1` (racemic) here?
A: > 50 µg/mL

Q: And the MIC (Staphylococcus aureus [2])?
A: > 50 µg/mL

Q: What about the MIC (Staphylococcus aureus [3]) of the same compound?
A: > 50 µg/mL

Q: And the MIC (Staphylococcus aureus [4])?
A: > 50 µg/mL

Q: What about the MIC (Staphylococcus aureus [5]) of the same compound?
A: > 50 µg/mL

Q: With `CC(=O)NC[C@H]1CN(c2ccc(N3CCOCC3)c(F)c2)C(=O)O1` [LINEZOLID] as the compound, how does the Activity (HaCaT [15]) read?
A: Toxic

Q: And the Activity [17]?
A: Non-toxic

Q: And the Activity (HepG2 [6])?
A: Non-toxic

Q: What about the MIC (Staphylococcus aureus [1]) of the same compound?
A: 3.13 µg/mL (≈ 9.28 µM)

Q: What about the MIC (Staphylococcus aureus [2]) of the same compound?
A: 3.13 µg/mL (≈ 9.28 µM)

Q: And the MIC (Staphylococcus aureus [3])?
A: 1.6 µg/mL (≈ 4.74 µM)

Q: What about the MIC (Staphylococcus aureus [4]) of the same compound?
A: 0.8 µg/mL (≈ 2.37 µM)

Q: And the MIC (Staphylococcus aureus [5])?
A: ≤ 0.4 µg/mL
